The source made the active and inactive calls. The calls are words filed in the database; no cut-off is given here.

The CC50 is the concentration that lowers cell viability or growth by half. One may read the EC50 as the midpoint of the concentration-response curve.

The first data set relates to Coxsackievirus B4. Nature of the data set: Antiviral activity against Human coxsackievirus B4. The class given is functional, organism-based.
Settings: not given
As for `O=C(Cn1c(=O)ccn(CCCCCOc2ccc(Br)cc2)c1=O)Nc1ccc(Cc2ccccc2)cc1`, the inhibition result was “inactive”.
With `O=C(Cn1c(=O)ccn(CCCOc2ccc(Br)cc2)c1=O)Nc1ccc(Oc2ccccc2)cc1`, the inhibition result is “inactive”.

For a further data set, the system named is Punta Toro virus. Nature of the data set: Antiviral activity against Punta Toro virus.
Settings: not given
The data set is classed as functional, organism-based.
For the compound `O=C(Cn1c(=O)ccn(CCCCCOc2ccc(Br)cc2)c1=O)Nc1ccc(Cc2ccccc2)cc1`, the inhibition result was “inactive”.
For the compound `O=C(Cn1c(=O)ccn(CCCOc2ccc(Br)cc2)c1=O)Nc1ccc(Oc2ccccc2)cc1`, the inhibition result is “inactive”.

In the next data set the test system is HEL. Nature of the data set: Cytotoxicity against human cytomegalovirus infected HEL cells assessed as cell growth inhibition incubated for 3 days by coulter counter method. The data set is classed as cell-based. Conditions: 72 h. A digest of the protocol: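 HEL cells were seeded at 5 × 10^3 cells/well and left to adhere and proliferate for 24 h, then compound-containing medium was added. After 3 days at 37 °C, cells were counted with a Coulter counter.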
As to `O=C(Cn1c(=O)ccn(CCCCCOc2ccc(Br)cc2)c1=O)Nc1ccc(Cc2ccccc2)cc1`, the CC50 was found to be 8.7 µM.
Consider `O=C(Cn1c(=O)ccn(CCCOc2ccc(Br)cc2)c1=O)Nc1ccc(Oc2ccccc2)cc1`, for which the 50% cytotoxic concentration (CC50) is 15.2 µM.

The subject of another data set is Sindbis virus. Nature of the data set: Antiviral activity against Sindbis virus. The data set is classed as functional, organism-based.
Settings: not given
As to `O=C(Cn1c(=O)ccn(CCCCCOc2ccc(Br)cc2)c1=O)Nc1ccc(Cc2ccccc2)cc1`, the inhibition entry was “inactive”.
Take `O=C(Cn1c(=O)ccn(CCCOc2ccc(Br)cc2)c1=O)Nc1ccc(Oc2ccccc2)cc1`: the inhibition result was “inactive”.

System in a further data set: not listed separately
Nature of the data set: Cytotoxicity against human cytomegalovirus infected HEL cells assessed as alteration of cell morphology incubated for 3 days by microscopy. The data set is classed as cell-based. Particulars: HEL cells infected with human cytomegalovirus. The gist of the method:
(§1)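 Cytotoxicity was given as the minimum cytotoxic concentration (MCC): the compound concentration causing a microscopically detectable change in HEL cell morphology.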
For `O=C(Cn1c(=O)ccn(CCCCCOc2ccc(Br)cc2)c1=O)Nc1ccc(Cc2ccccc2)cc1`, the MCC at 72 h is 4 µM.
On the same count and under the same terms, then `O=C(Cn1c(=O)ccn(CCCOc2ccc(Br)cc2)c1=O)Nc1ccc(Oc2ccccc2)cc1`, with at least 100 µM.

The next data set has as its system Influenza B virus. Nature of the data set: Antiviral activity against Influenza B virus.
Settings: not given
The data set is classed as functional, organism-based. A digest of the protocol: (§2)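 Confluent cell monolayers (HEL, Vero, HeLa or MDCK) in 96-well plates were infected with 100 CCID50 of virus in the presence of varying compound concentrations. Cytopathicity was scored once it reached completion in untreated infected controls.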
As to `O=C(Cn1c(=O)ccn(CCCCCOc2ccc(Br)cc2)c1=O)Nc1ccc(Cc2ccccc2)cc1`, the inhibition entry was “inactive”.
Take `O=C(Cn1c(=O)ccn(CCCOc2ccc(Br)cc2)c1=O)Nc1ccc(Oc2ccccc2)cc1`: the inhibition result was “inactive”.

In the next data set the test system is Feline coronavirus. Nature of the data set: Antiviral activity against Feline coronavirus. The class given is functional, organism-based.
Settings: not given
In the case of `O=C(Cn1c(=O)ccn(CCCCCOc2ccc(Br)cc2)c1=O)Nc1ccc(Cc2ccccc2)cc1`, the inhibition result was “inactive”.
On the same count and under the same terms, the entry for `O=C(Cn1c(=O)ccn(CCCOc2ccc(Br)cc2)c1=O)Nc1ccc(Oc2ccccc2)cc1` is “inactive”.

A further data set deals with Human respirovirus 3. Nature of the data set: Antiviral activity against Parainfluenza 3 virus. The data set is classed as functional, organism-based.
Settings: not given
On to `O=C(Cn1c(=O)ccn(CCCCCOc2ccc(Br)cc2)c1=O)Nc1ccc(Cc2ccccc2)cc1`, for which the inhibition entry was “inactive”.
Turning to `O=C(Cn1c(=O)ccn(CCCOc2ccc(Br)cc2)c1=O)Nc1ccc(Oc2ccccc2)cc1`, the inhibition entry was “inactive”.

For another data set, the system named is HEL. Nature of the data set: Cytotoxicity against Varicella zoster virus infected HEL cells assessed as cell growth inhibition incubated for 3 days by coulter counter method. Particulars: human, 72 h.
Take `O=C(Cn1c(=O)ccn(CCCOc2ccc(Br)cc2)c1=O)Nc1ccc(Oc2ccccc2)cc1`: the CC50 was 15.2 µM.

In another data set the test system is Vesicular stomatitis virus. Nature of the data set: Antiviral activity against Vesicular stomatitis virus. The class given is functional, organism-based.
Settings: not given
The gist of the method:
as §2
As to `O=C(Cn1c(=O)ccn(CCCCCOc2ccc(Br)cc2)c1=O)Nc1ccc(Cc2ccccc2)cc1`, the inhibition entry was “inactive”.
Same read-out and setting: the entry for `O=C(Cn1c(=O)ccn(CCCOc2ccc(Br)cc2)c1=O)Nc1ccc(Oc2ccccc2)cc1` is “inactive”.

System in the next data set: not listed separately
Nature of the data set: Cytotoxicity against Varicella zoster virus infected HEL cells assessed as alteration of cell morphology incubated for 3 days by microscopy. The data set is classed as cell-based. Particulars: human, HEL cells infected with Varicella zoster virus. A digest of the protocol: as §1
Consider `O=C(Cn1c(=O)ccn(CCCCCOc2ccc(Br)cc2)c1=O)Nc1ccc(Cc2ccccc2)cc1`, for which the MCC at 72 h is at least 4 µM.
Same read-out and setting: then `O=C(Cn1c(=O)ccn(CCCOc2ccc(Br)cc2)c1=O)Nc1ccc(Oc2ccccc2)cc1`, with at least 100 µM.

The test system of a further data set is Mammalian orthoreovirus 1. Nature of the data set: Antiviral activity against Reovirus 1. The data set is classed as functional.
Settings: not given
As to `O=C(Cn1c(=O)ccn(CCCCCOc2ccc(Br)cc2)c1=O)Nc1ccc(Cc2ccccc2)cc1`, the inhibition entry is “inactive”.
On to `O=C(Cn1c(=O)ccn(CCCOc2ccc(Br)cc2)c1=O)Nc1ccc(Oc2ccccc2)cc1`, for which the inhibition entry was “inactive”.

For another data set, the system named is Human herpesvirus 2 strain G. Nature of the data set: Antiviral activity against HSV2 G Lyons. The class given is functional, organism-based.
Settings: not given
As to `O=C(Cn1c(=O)ccn(CCCCCOc2ccc(Br)cc2)c1=O)Nc1ccc(Cc2ccccc2)cc1`, the inhibition entry was “inactive”.
Consider `O=C(Cn1c(=O)ccn(CCCOc2ccc(Br)cc2)c1=O)Nc1ccc(Oc2ccccc2)cc1`, for which the inhibition entry was “inactive”.

Another data set deals with Human alphaherpesvirus 2. Nature of the data set: Antiviral activity against HSV2 Lyons. The class given is functional, organism-based.
Settings: not given
A digest of the protocol: (§3)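 Confluent cell monolayers in 96-well plates were inoculated with 100 CCID50 of virus together with varying compound concentrations. Cytopathicity was scored once it reached completion in untreated infected controls.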
For `O=C(Cn1c(=O)ccn(CCCCCOc2ccc(Br)cc2)c1=O)Nc1ccc(Cc2ccccc2)cc1`, the inhibition entry was “inactive”.
Same read-out and setting: then `O=C(Cn1c(=O)ccn(CCCOc2ccc(Br)cc2)c1=O)Nc1ccc(Oc2ccccc2)cc1`, with “inactive”.

The test system of the next data set is Human immunodeficiency virus 1. Nature of the data set: Antiviral activity against HIV1 3B infected in human CEM cells assessed as reduction in virus- induced cytopathicity incubated for 4 to 5 days by microscopy based virus syncytium formation assay. The data set is classed as functional, organism-based. Conditions: CCRF-CEM. The gist of the method:
(§4)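 CEM cells at ~3 × 10^5 cells/mL, infected with 100 CCID50 of HIV per mL in the presence of compound dilutions. Incubated 4–5 days at 37 °C in humidified CO2. Syncytium (giant cell) formation scored by microscopy.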
Regarding `O=C(Cn1c(=O)ccn(CCCCCOc2ccc(Br)cc2)c1=O)Nc1ccc(Cc2ccccc2)cc1`, the inhibition result is “inactive”.
As to `O=C(Cn1c(=O)ccn(CCCOc2ccc(Br)cc2)c1=O)Nc1ccc(Oc2ccccc2)cc1`, the inhibition result was “inactive”.

In the next data set the test system is Human betaherpesvirus 5. Nature of the data set: Antiviral activity against human cytomegalovirus AD169 infected in HEL cells assessed as reduction in viral plaque formation. The class given is functional, organism-based. Particulars: Human betaherpesvirus 5, AD169, HEL. A digest of the protocol:
(§5)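 Confluent HEL fibroblasts were infected with 100 PFU of HCMV in the presence of varying compound concentrations. Plaques were counted once plaque formation was complete in untreated infected controls.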
Regarding `O=C(Cn1c(=O)ccn(CCCCCOc2ccc(Br)cc2)c1=O)Nc1ccc(Cc2ccccc2)cc1`, the EC50 is 0.44 µM.

A further data set relates to Human immunodeficiency virus 2. Nature of the data set: Antiviral activity against HIV2 ROD infected in human CEM cells assessed as reduction in virus- induced cytopathicity incubated for 4 to 5 days by microscopy based virus syncytium formation assay. The class given is functional, organism-based. Conditions: ISOLATE ROD, CCRF-CEM. A digest of the protocol: as §4
`O=C(Cn1c(=O)ccn(CCCCCOc2ccc(Br)cc2)c1=O)Nc1ccc(Cc2ccccc2)cc1`: the inhibition entry is “inactive”.
The same measure, in the same setting: the entry for `O=C(Cn1c(=O)ccn(CCCOc2ccc(Br)cc2)c1=O)Nc1ccc(Oc2ccccc2)cc1` is “inactive”.

In another data set the test system is Human alphaherpesvirus 1. Nature of the data set: Antiviral activity against HSV1 KOS. The class given is functional, organism-based.
Settings: not given
The gist of the method:
as §3
Take `O=C(Cn1c(=O)ccn(CCCCCOc2ccc(Br)cc2)c1=O)Nc1ccc(Cc2ccccc2)cc1`: the inhibition result is “inactive”.
Regarding `O=C(Cn1c(=O)ccn(CCCOc2ccc(Br)cc2)c1=O)Nc1ccc(Oc2ccccc2)cc1`, the inhibition entry is “inactive”.

The subject of another data set is Human betaherpesvirus 5. Nature of the data set: Antiviral activity against human cytomegalovirus Davis infected in HEL cells assessed as reduction in viral plaque formation. The data set is classed as functional, organism-based. Particulars: Human betaherpesvirus 5, Davis. The gist of the method:
as §5
Regarding `O=C(Cn1c(=O)ccn(CCCCCOc2ccc(Br)cc2)c1=O)Nc1ccc(Cc2ccccc2)cc1`, the EC50 came out at 0.57 µM.
The same measure, in the same setting: the figure for `O=C(Cn1c(=O)ccn(CCCOc2ccc(Br)cc2)c1=O)Nc1ccc(Oc2ccccc2)cc1` is 3.9 µM.

A further data set concerns Vaccinia virus. Nature of the data set: Antiviral activity against Vaccinia virus Lederle. The class given is functional, organism-based. Particulars: Orthopoxvirus vaccinia. A digest of the protocol:
as §2
Turning to `O=C(Cn1c(=O)ccn(CCCCCOc2ccc(Br)cc2)c1=O)Nc1ccc(Cc2ccccc2)cc1`, the inhibition result is “inactive”.
In the case of `O=C(Cn1c(=O)ccn(CCCOc2ccc(Br)cc2)c1=O)Nc1ccc(Oc2ccccc2)cc1`, the inhibition entry is “inactive”.

For another data set, the system named is Influenza A virus. Nature of the data set: Antiviral activity against Influenza A virus H1N1. The class given is functional, organism-based.
Settings: not given
A digest of the protocol: as §2
With `O=C(Cn1c(=O)ccn(CCCCCOc2ccc(Br)cc2)c1=O)Nc1ccc(Cc2ccccc2)cc1`, the inhibition result was “inactive”.
As for `O=C(Cn1c(=O)ccn(CCCOc2ccc(Br)cc2)c1=O)Nc1ccc(Oc2ccccc2)cc1`, the inhibition entry was “inactive”.

For another data set, the system named is Influenza A virus H3N2. Nature of the data set: Antiviral activity against Influenza A virus H3N2. The data set is classed as functional, organism-based.
Settings: not given
A digest of the protocol: as §2
As for `O=C(Cn1c(=O)ccn(CCCCCOc2ccc(Br)cc2)c1=O)Nc1ccc(Cc2ccccc2)cc1`, the inhibition result is “inactive”.
On the same count and under the same terms, the entry for `O=C(Cn1c(=O)ccn(CCCOc2ccc(Br)cc2)c1=O)Nc1ccc(Oc2ccccc2)cc1` is “inactive”.

The values are drawn from ChEMBL document CHEMBL3621200, “Toward the discovery of dual HCMV-VZV inhibitors: Synthesis, structure activity relationship analysis, and cytotoxicity studies of long chained 2-uracil-3-yl-N-(4-phenoxyphenyl)acetamides” (Bioorg Med Chem, 2015).
